This note sets out measurements from ChEMBL document CHEMBL3259629, “Discovery and optimization of piperidyl-1,2,3-triazole ureas as potent, selective, and in vivo-active inhibitors of α/β-hydrolase domain containing 6 (ABHD6)” (J Med Chem, 2013).

Test [1] concerns the target T1, Monoacylglycerol lipase ABHD6 (Mus musculus) (UniProt Q8R2Y0).
T1 sequence (whole entry): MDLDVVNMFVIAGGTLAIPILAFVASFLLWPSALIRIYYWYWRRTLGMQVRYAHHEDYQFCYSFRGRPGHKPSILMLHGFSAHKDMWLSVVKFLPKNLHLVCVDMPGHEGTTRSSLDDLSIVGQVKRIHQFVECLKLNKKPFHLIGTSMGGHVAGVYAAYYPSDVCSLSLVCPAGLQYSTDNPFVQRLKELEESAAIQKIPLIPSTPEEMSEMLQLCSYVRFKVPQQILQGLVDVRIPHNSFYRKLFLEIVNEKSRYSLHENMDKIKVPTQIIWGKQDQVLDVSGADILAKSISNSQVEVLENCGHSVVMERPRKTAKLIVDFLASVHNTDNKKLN
The test is described as follows: Inhibition of ABHD6 in FP-rhodamine-labelled mouse brain membrane at 10 to 0.0032 uM preincubated for 30 mins followed by FP-rhodamine labelling measured after 30 mins by gel-based competitive ABPP assay. Type of test: tissue-based. The method in brief:
(§1)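 Mouse brain membrane proteome (1 mg/mL) preincubated with compound for 30 min at 37 °C, then labelled with FP-rhodamine or HT-01 (1 μM final) for 30 min at 37 °C. Quenched in SDS loading buffer, run on 10% SDS-PAGE and scanned for in-gel fluorescence. Bands assigned by gel migration.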

In test [2] the target is T1, Monoacylglycerol lipase ABHD6 (Mus musculus). The test is described as follows: Inhibition of ABHD6 in HT-01-labelled mouse Neuro2a cell membrane at 0.003 to 0.6 uM preincubated for 30 mins followed by HT-01 labelling measured after 30 mins by gel-based competitive ABPP assay. Put shortly: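 Neuro2A membrane proteome (1 mg/mL) preincubated with compound for 30 min at 37 °C, then labelled with HT-01 (1 μM, 30 min, 37 °C). SDS-PAGE and in-gel fluorescence scanning, with activity taken from integrated band intensity.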

In test [3] the target is T2, Fatty-acid amide hydrolase 1 (Mus musculus) (UniProt O08914).
T2 sequence (whole entry): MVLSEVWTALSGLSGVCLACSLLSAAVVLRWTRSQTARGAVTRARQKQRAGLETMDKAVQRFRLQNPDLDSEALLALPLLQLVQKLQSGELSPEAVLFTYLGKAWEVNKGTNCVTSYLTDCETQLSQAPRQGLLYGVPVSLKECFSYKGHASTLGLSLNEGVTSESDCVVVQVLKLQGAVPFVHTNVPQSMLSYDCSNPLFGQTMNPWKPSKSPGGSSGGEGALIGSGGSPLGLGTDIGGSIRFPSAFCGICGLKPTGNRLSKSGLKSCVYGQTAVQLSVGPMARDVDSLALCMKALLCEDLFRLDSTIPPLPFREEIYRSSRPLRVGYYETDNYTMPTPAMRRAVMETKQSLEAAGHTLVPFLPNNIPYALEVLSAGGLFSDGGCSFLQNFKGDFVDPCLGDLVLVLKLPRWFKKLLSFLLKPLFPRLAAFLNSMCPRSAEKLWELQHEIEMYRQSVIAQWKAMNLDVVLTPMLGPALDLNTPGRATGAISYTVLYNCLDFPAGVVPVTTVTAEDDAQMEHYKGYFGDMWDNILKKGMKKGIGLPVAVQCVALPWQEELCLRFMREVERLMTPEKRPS
Description: Inhibition of FAAH in FP-rhodamine-labelled mouse brain membrane at 0.4 to 10 uM preincubated for 30 mins followed by FP-rhodamine labelling measured after 30 mins by gel-based competitive ABPP assay. Format: tissue-based. The method in brief: as §1

The target in test [4] is T1, Monoacylglycerol lipase ABHD6 (Mus musculus). Description: Inhibition of ABHD6 in azide-rhodamine-labelled mouse Neuro2a cell membrane at 0.01 to 0.6 uM preincubated for 1 hr followed by azide-rhodamine labelling by SDS-PAGE-based in-gel fluorescence scanning assay. The method in brief:
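Live Neuro2A cells (DMEM, 10% FBS) treated with compound for 1 hr at 37 °C, then lysed. The membrane proteome was conjugated to azide-rhodamine by click chemistry, resolved by SDS-PAGE and scanned for in-gel fluorescence.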

Test [5] deals with T2, Fatty-acid amide hydrolase 1 (Mus musculus). Description: Inhibition of mouse brain FAAH at 10 uM after 30 mins by FP-rhodamine ABPP-based SDS-PAGE analysis relative to control.
In test [6] the target is T1, Monoacylglycerol lipase ABHD6 (Mus musculus). The test is described as follows: Inhibition of ABHD6 in FP-rhodamine-labelled mouse brain membrane at 10 nM preincubated for 30 mins followed by FP-rhodamine labelling measured after 30 mins by gel-based competitive ABPP assay. Type of test: tissue-based. Put shortly:
as §1

Test [7] shares this target. Description: Inhibition of ABHD6 in FP-rhodamine-labelled mouse brain membrane at 0.01 uM after 30 mins preincubated for 30 mins followed by HT-01 labelling measured after 30 mins by gel-based competitive ABPP assay. Format: tissue-based. The method in brief: as §1
For test [8], the target named is T3, Diacylglycerol lipase-beta (Mus musculus) (UniProt Q91WC9).
T3 sequence (whole entry): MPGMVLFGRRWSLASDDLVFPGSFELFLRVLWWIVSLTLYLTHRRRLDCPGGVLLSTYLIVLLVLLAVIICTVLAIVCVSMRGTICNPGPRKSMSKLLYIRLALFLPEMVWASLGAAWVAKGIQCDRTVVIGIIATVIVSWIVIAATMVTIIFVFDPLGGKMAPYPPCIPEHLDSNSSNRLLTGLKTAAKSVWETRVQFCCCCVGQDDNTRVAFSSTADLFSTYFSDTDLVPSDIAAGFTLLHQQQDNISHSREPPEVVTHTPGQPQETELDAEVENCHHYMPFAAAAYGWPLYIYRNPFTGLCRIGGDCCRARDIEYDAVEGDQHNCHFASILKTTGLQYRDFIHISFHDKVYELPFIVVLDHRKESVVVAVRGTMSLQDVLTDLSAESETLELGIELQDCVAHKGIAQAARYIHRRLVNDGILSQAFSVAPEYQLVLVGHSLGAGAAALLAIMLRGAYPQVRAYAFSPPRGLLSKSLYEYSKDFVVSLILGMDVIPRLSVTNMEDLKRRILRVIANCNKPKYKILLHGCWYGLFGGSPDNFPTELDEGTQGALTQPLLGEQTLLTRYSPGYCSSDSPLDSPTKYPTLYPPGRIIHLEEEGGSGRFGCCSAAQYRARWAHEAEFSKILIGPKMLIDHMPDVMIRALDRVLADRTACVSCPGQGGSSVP
The test is described as follows: Inhibition of FP-rhodamine-labelled recombinant mouse DAGLbeta expressed in HEK293T cells at 10 uM preincubated for 30 mins followed by FP-rhodamine labelling measured after 30 mins by gel-based competitive ABPP assay. The following applies: HEK-293T. Format: cell-based. Put shortly:
(§2)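 Mouse DAGLβ transiently overexpressed in HEK293T. Lysate diluted to 0.3 mg/mL in 50 mM HEPES pH 7.2, 100 mM NaCl, 5 mM CaCl₂, 0.1% Triton X-100, 10% DMSO. Compound preincubated 30 min at 37 °C, then 1 μM probe for 30 min at 37 °C, SDS-PAGE and in-gel fluorescence.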

The target in test [9] is T4, Monoglyceride lipase (Mus musculus) (UniProt O35678).
T4 sequence (whole entry): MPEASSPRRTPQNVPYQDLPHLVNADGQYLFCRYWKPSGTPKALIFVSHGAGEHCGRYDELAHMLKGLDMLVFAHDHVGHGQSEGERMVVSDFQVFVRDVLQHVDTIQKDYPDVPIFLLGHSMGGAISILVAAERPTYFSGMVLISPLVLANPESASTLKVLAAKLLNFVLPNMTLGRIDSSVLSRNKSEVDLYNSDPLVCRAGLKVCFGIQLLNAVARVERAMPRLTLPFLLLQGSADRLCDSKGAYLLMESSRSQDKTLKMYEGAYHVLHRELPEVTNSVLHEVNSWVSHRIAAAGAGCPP
Description: Inhibition of MGLL in FP-rhodamine-labelled mouse brain membrane at 10 uM after 30 mins preincubated for 30 mins followed by HT-01 labelling measured after 30 mins by gel-based competitive ABPP assay. Type of test: tissue-based. The method in brief: as §1

Test [10] addresses T3, Diacylglycerol lipase-beta (Mus musculus). The test is described as follows: Inhibition of FP-rhodamine-labelled recombinant mouse DAGLbeta expressed in HEK293T cells at 100 nM preincubated for 30 mins followed by FP-rhodamine labelling measured after 30 mins by gel-based competitive ABPP assay. Conditions: HEK-293T. Format: cell-based. The method in brief:
as §2

Test [11] has as its target T4, Monoglyceride lipase (Mus musculus). The test is described as follows: Inhibition of mouse brain MGLL at 10 uM after 30 mins by FP-rhodamine ABPP-based mass spectrometry relative to control.
Test [12] concerns the target Acyl-protein thioesterase 2 (Mus musculus) (UniProt Q9WTL7). The test is described as follows: Inhibition of FP-rhodamine-labelled recombinant mouse LYPLA2 at 10 uM preincubated for 30 mins followed by FP-rhodamine labelling measured after 30 mins by gel-based competitive ABPP assay.
Test [13] addresses Acyl-protein thioesterase 1 (Mus musculus) (UniProt P97823). Description: Inhibition of FP-rhodamine-labelled recombinant mouse LYPLA1 at 10 uM preincubated for 30 mins followed by FP-rhodamine labelling measured after 30 mins by gel-based competitive ABPP assay.
Test [14] addresses T1, Monoacylglycerol lipase ABHD6 (Mus musculus). The test is described as follows: Inhibition of ABHD6 in FP-rhodamine-labelled mouse brain membrane at 1 nM preincubated for 30 mins followed by FP-rhodamine labelling measured after 30 mins by gel-based competitive ABPP assay. Type of test: tissue-based. Put shortly:
as §1

Test [15] concerns the target T3, Diacylglycerol lipase-beta (Mus musculus). Description: Inhibition of FP-rhodamine-labelled recombinant mouse DAGLbeta expressed in HEK293T cells at 1 uM preincubated for 30 mins followed by FP-rhodamine labelling measured after 30 mins by gel-based competitive ABPP assay. Conditions: HEK-293T. Format: cell-based. Put shortly: as §2

Activity calls are given as the source filed them. No cut-off for these calls is given here.

Acyl-protein thioesterase 2 (Mus musculus), sequence (Q9WTL7 whole entry): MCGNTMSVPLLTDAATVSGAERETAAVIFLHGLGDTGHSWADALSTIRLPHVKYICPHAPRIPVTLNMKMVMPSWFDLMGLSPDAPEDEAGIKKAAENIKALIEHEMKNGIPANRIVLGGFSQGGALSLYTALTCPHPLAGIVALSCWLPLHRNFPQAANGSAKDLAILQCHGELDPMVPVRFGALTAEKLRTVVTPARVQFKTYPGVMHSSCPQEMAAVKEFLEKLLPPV
Acyl-protein thioesterase 1 (Mus musculus), sequence (P97823 whole entry): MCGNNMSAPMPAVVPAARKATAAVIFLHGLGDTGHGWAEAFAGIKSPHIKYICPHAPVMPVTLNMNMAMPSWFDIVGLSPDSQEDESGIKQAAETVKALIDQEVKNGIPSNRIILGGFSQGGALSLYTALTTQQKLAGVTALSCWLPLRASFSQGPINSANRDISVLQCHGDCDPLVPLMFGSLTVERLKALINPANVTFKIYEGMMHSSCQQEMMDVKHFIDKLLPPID

What is called inhibition is the drop in the measured response relative to a control, in per cent. For the molecule `C#CCOCCCc1ccc(C2CCCCN2C(=O)n2cc(-c3ccc(-c4ccc(OC)cc4)cc3)nn2)cc1` (racemic), the inhibition entry in [1], in test [2], in test [3] and in test [4] was “Active” throughout.

For `COc1ccc(-c2ccc(-c3cn(C(=O)N4CCCCC4c4ccccc4)nn3)cc2)cc1` (racemic), the inhibition result in test [5], in [7] and in test [9] was “Active” in each case. Further, the inhibition in test [6] is 30%; in test [8] it was 0%; in test [10] it was 0%.

For `COc1ccccc1-c1ccc(-c2cn(C(=O)N3CCCCC3Cc3ccccc3)nn2)cc1` (racemic), the inhibition entry in [11], in [7] and in test [9] was “Active” throughout. The inhibition in [6] stood at 89%; in test [8], 100%; in [10] it was 66%.

For `COc1ccccc1-c1ccc(-c2cn(C(=O)N3CCCCC3c3ccccc3)nn2)cc1` (racemic), the inhibition entry in test [5], in test [11], in test [7] and in test [9] was “Active” throughout. Also, the results for the inhibition in test [6], in test [8] and in [10] were 82%, 70% and 14%, respectively.

`NC(=O)c1ccc(-c2ccc(-c3cn(C(=O)N4CCCCC4c4ccccc4)nn3)cc2)cc1` (racemic): the inhibition result in test [5], in [12] and in test [13] was “Active” each time. Besides, the inhibition worked out at 27% in [6], 17% in test [14] and 0% in [15].

`O=C(N1CCCCC1Cc1ccccc1)n1cc(-c2ccc(-c3cccc(CO)c3)cc2)nn1` (racemic): the inhibition in [6] came to 91%; in test [8], 91%; in test [10] it was 37%. Besides, the inhibition result in test [7] and in [9] was “Active” in each case.

With `O=C(N1CCCCC1c1ccccc1)n1cc(-c2ccc(-c3ccc(CO)cc3)cc2)nn1` (racemic), the inhibition entry in test [5], in test [12] and in [13] was “Active” each time. Besides, the inhibition in test [6] is 47%; in [14], 18%; in [15], 0%.

`O=C(N1CCCCC1c1ccccc1)n1cc(-c2ccc(-c3ccccc3CO)cc2)nn1` (racemic): the inhibition result in test [5], in [12] and in [13] was “Active” throughout. Moreover, the inhibition in test [6] is 98%; in test [14], 38%; in [15], 0%.

Turning to `O=C(O)c1cccc(-c2ccc(-c3cn(C(=O)N4CCCCC4CCc4ccccc4)nn3)cc2)c1` (racemic), in [5], the inhibition entry is “Active”. In addition, the values for the inhibition in [6], in test [14] and in test [15] were 94%, 33% and 4%, respectively.

For `O=C(c1ccc(-c2ccc(-c3cn(C(=O)N4CCCCC4Cc4ccccc4)nn3)cc2)cc1)N1CCCCC1` (racemic), the inhibition was found to be 79% in test [6], 58% in test [8] and 15% in test [10]. For the same molecule, the inhibition result in [7] and in test [9] was “Active” in each case.

For `O=C(c1ccc(-c2ccc(-c3cn(C(=O)N4CCCCC4c4ccccc4)nn3)cc2)cc1)N1CCCCC1` (racemic), the inhibition entry in test [12] and in [13] was “Active” in each case. The inhibition is 94% in test [6], 35% in [14] and 0% in test [15].
